Assay results as given in ChEMBL document CHEMBL1127802, “Selective inhibitors of monoamine oxidase. 2. Arylamide SAR” (J Med Chem, 1994).
Values belong to the molecule of their own block, whether it stands above or below them.

Assays:
[1] = target: T1, MAO A (monoamine oxidase A) (Rattus norvegicus, UniProt P21396); test: (§1) Inhibitory activity against monoamine oxidase A (MAO A) from rat brain using a radiometric procedure with [3H]5-HT at 10 uM; conditions: rat brain monoamine oxidase A preparation, probe [3H]5-HT
T1 sequence (P21396 whole entry): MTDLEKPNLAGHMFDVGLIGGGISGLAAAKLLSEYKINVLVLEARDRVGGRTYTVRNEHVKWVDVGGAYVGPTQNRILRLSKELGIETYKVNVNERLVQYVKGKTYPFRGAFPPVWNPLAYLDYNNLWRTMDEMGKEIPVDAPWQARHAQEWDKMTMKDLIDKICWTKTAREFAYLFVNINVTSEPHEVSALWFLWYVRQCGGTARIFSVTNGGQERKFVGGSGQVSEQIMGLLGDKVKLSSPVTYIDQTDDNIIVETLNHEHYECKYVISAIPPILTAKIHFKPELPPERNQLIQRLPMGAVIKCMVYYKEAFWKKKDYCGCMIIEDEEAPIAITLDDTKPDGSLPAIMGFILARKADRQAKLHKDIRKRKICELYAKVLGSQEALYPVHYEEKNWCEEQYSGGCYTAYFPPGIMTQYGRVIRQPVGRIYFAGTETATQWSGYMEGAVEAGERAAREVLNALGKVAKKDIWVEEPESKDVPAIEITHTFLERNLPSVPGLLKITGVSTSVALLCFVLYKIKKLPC
Procedure, shortened: (§2)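 Rat brain mitochondrial MAO extract was preincubated with or without inhibitor for 15 min at 37 °C in 50 mM potassium phosphate, pH 7.4. […] Blanks contained 2 mM pargyline. Reactions were stopped with HCl, products extracted into ethyl acetate/toluene and counted by scintillation. Triplicates were averaged as % inhibition, and IC50 was taken from % inhibition vs log concentration.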

[2] = target: T2, MAO B (monoamine oxidase B) (Rattus norvegicus, UniProt P19643); test: (§3) Inhibitory activity against monoamine oxidase B (MAO B) from rat brain using a radiometric procedure with [14C]phenylethylamine at 1 uM; conditions: rat brain monoamine oxidase B preparation, probe [14C]phenylethylamine
T2 sequence (P19643 whole entry): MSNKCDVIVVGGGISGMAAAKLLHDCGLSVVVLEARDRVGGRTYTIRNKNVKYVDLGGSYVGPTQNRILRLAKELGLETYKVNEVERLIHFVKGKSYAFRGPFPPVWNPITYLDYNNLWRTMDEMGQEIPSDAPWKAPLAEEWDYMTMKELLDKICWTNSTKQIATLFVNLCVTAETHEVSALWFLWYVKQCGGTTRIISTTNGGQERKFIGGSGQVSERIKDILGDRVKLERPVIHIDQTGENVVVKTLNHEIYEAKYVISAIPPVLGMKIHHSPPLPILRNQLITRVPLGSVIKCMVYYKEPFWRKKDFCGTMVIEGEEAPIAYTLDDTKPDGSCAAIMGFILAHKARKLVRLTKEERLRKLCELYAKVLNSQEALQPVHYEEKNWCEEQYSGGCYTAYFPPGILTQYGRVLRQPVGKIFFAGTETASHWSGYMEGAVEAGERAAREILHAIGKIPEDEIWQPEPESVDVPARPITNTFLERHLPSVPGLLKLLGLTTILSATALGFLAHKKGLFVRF
Procedure, shortened: (§4)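 Rat brain mitochondrial MAO extract was preincubated ± inhibitor for 15 min at 37 °C in 50 mM potassium phosphate, pH 7.4. […] Pargyline (2 mM) defined blanks. Acid stop, ethyl acetate/toluene extraction and scintillation counting followed. Triplicate means gave % inhibition, and IC50 was extrapolated from % inhibition vs log concentration plots.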

[3] = target: T1, MAO A (monoamine oxidase A); test: (§5) Inhibitory activity against monoamine oxidase A (MAO A) from rat brain using a radiometric procedure with [3H]5-HT at 1 uM; conditions: rat brain monoamine oxidase A preparation, probe [3H]5-HT; procedure, shortened: as §2
[4] = target: T1, MAO A (monoamine oxidase A); test: Inhibitory activity against monoamine oxidase A (MAO A) from rat brain using a radiometric procedure with [3H]- serotonin at 1 uM; conditions: rat brain monoamine oxidase A preparation, probe [3H]-serotonin; procedure, shortened: as §2
[5] = target: T2, MAO B (monoamine oxidase B); test: Inhibitory activity against monoamine oxidase B (MAO B) from rat brain using a radiometric procedure with [14C]- phenethylamine at 1 uM; conditions: rat brain monoamine oxidase B preparation, probe [14C]-phenethylamine; procedure, shortened: as §4
[6] = target: T3, Amine oxidase [flavin-containing] B (Rattus norvegicus, UniProt P19643); test: as §3; procedure, shortened: as §4
T3 sequence (P19643 whole entry): T2 sequence (P19643 whole entry)

[7] = target: T4, Amine oxidase [flavin-containing] A (Rattus norvegicus, UniProt P21396); test: as §5; procedure, shortened: as §2
T4 sequence (P21396 whole entry): T1 sequence (P21396 whole entry)

[8] = target: T4, Amine oxidase [flavin-containing] A; test: Inhibitory activity against monoamine oxidase A (MAO A) from rat brain using a radiometric procedure with [3H]5-HT; procedure, shortened: as §2
[9] = target: T3, Amine oxidase [flavin-containing] B; test: Inhibitory activity against monoamine oxidase B (MAO B) from rat brain using a radiometric procedure with [14C]- phenethylamine.; procedure, shortened: as §4
[10] = target: T4, Amine oxidase [flavin-containing] A; test: Inhibitory activity against monoamine oxidase A (MAO A) from rat brain using a radiometric procedure with [3H]- serotonin.; procedure, shortened: as §2
[11] = target: T2, MAO B (monoamine oxidase B); test: Inhibitory activity against monoamine oxidase B (MAO B) from rat brain using a radiometric procedure with [14C]phenylethylamine at 0.3 uM; conditions: rat brain monoamine oxidase B preparation, probe [14C]phenylethylamine; procedure, shortened: as §4
[12] = target: T2, MAO B (monoamine oxidase B); test: Inhibitory activity against monoamine oxidase B (MAO B) from rat brain using a radiometric procedure with [14C]- phenethylamine at 10 uM; conditions: rat brain monoamine oxidase B preparation, probe [14C]-phenethylamine; procedure, shortened: as §4
[13] = target: T2, MAO B (monoamine oxidase B); test: (§6) Inhibitory activity against monoamine oxidase B (MAO B) from rat brain using a radiometric procedure with [14C]phenylethylamine at 10 uM; conditions: rat brain monoamine oxidase B preparation, probe [14C]phenylethylamine; procedure, shortened: as §4
[14] = target: T3, Amine oxidase [flavin-containing] B; test: Inhibitory activity against monoamine oxidase B (MAO B) from rat brain using a radiometric procedure with [14C]- phenethylamine at<10 uM; procedure, shortened: as §4
[15] = target: T1, MAO A (monoamine oxidase A); test: Inhibitory activity against monoamine oxidase A (MAO A) from rat brain using a radiometric procedure with [3H]- serotonin at 10 uM; conditions: rat brain monoamine oxidase A preparation, probe [3H]-serotonin; procedure, shortened: as §2
[16] = target: T3, Amine oxidase [flavin-containing] B; test: as §6; procedure, shortened: as §4
[17] = target: T4, Amine oxidase [flavin-containing] A; test: as §1; procedure, shortened: as §2
[18] = target: T2, MAO B (monoamine oxidase B); test: Inhibitory activity against monoamine oxidase B (MAO B) from rat brain using a radiometric procedure with [14C]phenylethylamine at 0.1 uM; conditions: rat brain monoamine oxidase B preparation, probe [14C]phenylethylamine; procedure, shortened: as §4
[19] = target: T1, MAO A (monoamine oxidase A); test: Inhibitory activity against monoamine oxidase A (MAO A) from rat brain using a radiometric procedure with [3H]- serotonin at 0.1 uM; conditions: rat brain monoamine oxidase A preparation, probe [3H]-serotonin; procedure, shortened: as §2
[20] = target: T2, MAO B (monoamine oxidase B); test: Inhibitory activity against monoamine oxidase B (MAO B) from rat brain using a radiometric procedure with [14C]- phenethylamine at 0.1 uM; conditions: rat brain monoamine oxidase B preparation, probe [14C]-phenethylamine; procedure, shortened: as §4

Compound: Nc1ccc2[nH]c(=O)c3ccccc3c2c1
inhibition [1]: 0%

Compound: CC(=O)Nc1ccc2[nH]c(=O)c3ccccc3c2c1
inhibition at 1 µM [2]: 11% | inhibition [3]: 0%

Compound: CC(=O)Nc1ccc2c(c1)S(=O)(=O)c1ccccc1C2
inhibition at 1 µM [2]: 49% | inhibition [3]: 17%

Compound: CC(=O)Nc1ccc2c(c1)C(O)c1ccccc1-2 (centres undefined)
IC50 [8]: 300 nM

Compound: CC(=O)Nc1ccc2c(c1)oc(=O)c1ccccc12
inhibition at 1 µM [5]: 8% | IC50 [10]: 40 nM

Compound: CCC(=O)Nc1ccc2c(c1)-c1ccccc1S2(=O)=O
IC50 [8]: 1200 nM

Compound: CCc1ccc2c(c1)C(=O)c1ccc(NC(C)=O)cc1S2(=O)=O
IC50 [8]: 10 nM | inhibition at 0.3 µM [11]: 15%

Compound: CC(=O)Nc1ccc2c3c([nH]c2c1)CCCC3
inhibition at 1 µM [2]: 0% | inhibition [3]: 35%

Compound: CC(=O)Nc1ccc2c(c1)C(=O)c1ccccc1-2
IC50 [8]: 40 nM | inhibition at 1 µM [2]: 3%

Compound: O=CNc1ccc2c(c1)[nH]c1ccccc12
IC50 [8]: 1100 nM

Compound: Nc1ccc2c(c1)-c1ccccc1S2(=O)=O
IC50 [8]: 1000 nM

Compound: CC(=O)Nc1ccc2[nH]c3ccccc3c2c1
inhibition at 10 µM [12]: 37%

Compound: CC(=O)Nc1cc2c(ccc3ccccc32)oc1=O
inhibition at 1 µM [4]: 10% | inhibition at 1 µM [5]: 12%

Compound: CC(=O)N(C)c1ccc2c(c1)-c1ccccc1S2(=O)=O
inhibition [3]: 0%

Compound: CC(=O)Nc1ccc(Nc2ccccc2)c(NC(C)=O)c1
inhibition at 10 µM [15]: 4% | inhibition at 10 µM [12]: 4%

Compound: CC(=O)Nc1ccc2c(c1)oc1ccccc12
IC50 [8]: 300 nM

Compound: CC(=O)Nc1ccc2c(c1)S(=O)(=O)c1ccccc1C2=O
IC50 [8]: 60 nM | inhibition at 1 µM [2]: -1%

Compound: CC(=O)Nc1ccc2c(c1)C(=O)c1cc([N+](=O)[O-])ccc1-2
IC50 [8]: 1300 nM

Compound: CC(=O)Nc1ccc2c(c1)S(=O)(=O)c1ccc(C)cc1C2=O
IC50 [8]: 700 nM

Compound: CC(=O)Nc1nc2cc(C)c(C)cc2[nH]1
inhibition at 10 uM [13]: 18% | inhibition [1]: 50%

Compound: CC(=O)Nc1ccc2c(cnn2C(C)=O)c1
inhibition at 1 µM [4]: 4% | inhibition at 1 µM [5]: 27%

Compound: CC(=O)Nc1ccc2c(c1)S(=O)(=O)c1ccccc1N2
inhibition [16]: 22% | inhibition [17]: 74%

Compound: O=CN(C=O)c1ccc2c(c1)S(=O)(=O)c1ccccc1C2=O
inhibition at 10 uM [13]: 3% | inhibition [1]: 18%

Compound: CC(=O)Nc1ccc2c(c1)S(=O)(=O)c1ccccc1O2
IC50 [8]: 14 nM | inhibition at 0.1 µM [18]: 0%

Compound: NC(=O)Nc1ccc2c(c1)[nH]c1ccccc12
inhibition at 1 µM [2]: 26% | inhibition [3]: 74%

Compound: CC(=O)Nc1nc2ccccc2[nH]1
inhibition at 10 uM [13]: -2% | inhibition [1]: 8%

Compound: CC(=O)Nc1ccc2c3ccccc3n(C)c2c1
IC50 [8]: 30 nM

Compound: CC(=O)Nc1ccc2c(c1)-c1ccccc1S2(=O)=O
IC50 [8]: 260 nM | inhibition at 1 µM [2]: 13%

Compound: CC(=O)Nc1ccc2c(c1)COCO2
inhibition at 10 uM [13]: 22% | inhibition [1]: 42%

Compound: O=CNc1ccc2c(c1)-c1ccccc1S2(=O)=O
IC50 [8]: 1000 nM

Compound: CC(=O)Nc1ccc2c(c1)C(=O)c1ccccc1S2(=O)=O
IC50 [8]: 120 nM | inhibition at 1 µM [2]: 39%

Compound: CC(=O)Nc1ccc2c3c([nH]c2c1)CCC(C)(C=O)C3 (centres undefined)
inhibition at 1 µM [4]: 0% | inhibition at 1 µM [5]: 11%

Compound: CC(=O)Nc1ccc2oc(=O)c3ccccc3c2c1
inhibition at 0.1 uM [19]: 10% | inhibition at 0.1 µM [20]: 23%

Compound: CC(=O)Nc1ccc(Oc2ccc(CS(C)(=O)=O)cc2)cc1
inhibition at 1 µM [2]: 25% | inhibition [3]: 31%

Compound: CC(=O)Nc1ccc2c(c1)S(=O)(=O)c1cc(NC(C)=O)ccc1N2C
inhibition [6]: 7% | inhibition [7]: 2%

Further lines, results first:

inhibition at 1 µM [4]: 0% | inhibition at 1 µM [5]: 0%
Compound: CC(=O)Nc1ccc2[nH]ccc2c1

inhibition at 1 µM [2]: 18% | inhibition [3]: 60%
Compound: CC(=O)Nc1ccc2c(c1)S(=O)(=O)c1ccccc1N2C

inhibition [3]: 36%
Compound: CCCC(=O)Nc1ccc2c(c1)[nH]c1ccccc12

inhibition [1]: 80%
Compound: CC(=O)Nc1ccc2c3ccccc3n(CCCN3CCN(C)CC3)c2c1

inhibition [6]: 42% | inhibition [7]: < 1%
Compound: CC(=O)Nc1ccc2[nH]c(C)c(C)c2c1

inhibition at 1 µM [2]: 0% | inhibition [3]: 50%
Compound: CC(=O)NCCc1ccc2c(c1)c1ccccc1n2C

inhibition at 1 µM [2]: 0% | inhibition [3]: 55%
Compound: CC(=O)Nc1ccc2c(c1)c(O)nc1ccccc12

IC50 [9]: 3500 nM | IC50 [10]: 160 nM
Compound: CC(=O)Nc1ccc2c(c1)C(=O)c1ccccc1C2=O

inhibition at 1 µM [2]: 21% | inhibition [3]: 72%
Compound: CC(=O)Nc1ccc2c(O)c3ccccc3nc2c1

inhibition at 1 µM [2]: -27% | inhibition [3]: 37%
Compound: CC(=O)Nc1ccc2c(c1)N(C(C)=O)CC2

IC50 [8]: 20 nM | inhibition at 10 uM [13]: -7%
Compound: CCCc1ccc2c(c1)S(=O)(=O)c1cc(NC(C)=O)ccc1C2=O

inhibition at 1 µM [4]: 5% | inhibition [14]: 53%
Compound: CC(=O)Nc1cc2ccccc2oc1=O

inhibition at 1 µM [2]: 37% | inhibition [3]: 13%
Compound: CC(=O)Nc1ccc2c(c1)CCC2

inhibition at 10 µM [15]: 44%
Compound: CC(=O)Nc1cccc(Nc2ccccc2)c1

inhibition [3]: 61%
Compound: CC(=O)Nc1ccc2c(c1)[nH]c1ccc(Br)cc12

inhibition at 1 µM [2]: 30% | inhibition [3]: 16%
Compound: CC(=O)NCc1ccc2c(c1)c1ccccc1n2C

inhibition at 10 uM [13]: 13% | inhibition [1]: 22%
Compound: NC(=O)Nc1ccccc1-c1ccccc1

inhibition at 10 uM [13]: 38% | inhibition [1]: 54%
Compound: CC(=O)Nc1nc2cc(C)c(C)cc2s1

inhibition at 1 µM [4]: 12%
Compound: CC(=O)Nc1cccc2c1C(=O)c1ccccc1C2=O

inhibition [3]: 34%
Compound: CNc1ccc2c(c1)-c1ccccc1S2(=O)=O

inhibition at 1 µM [2]: 20% | inhibition [3]: 7%
Compound: CC(=O)NC(C)c1ccc2c(c1)[nH]c1ccccc12 (centres undefined)
